This passage reports IC50, Ki and Activity results from ChEMBL document CHEMBL4007382 (Eur J Med Chem, 2017).

pIC50: −log10 of the molar value.

Series [1] concerns the target Cholinesterase (Equus caballus, UniProt P81908). The experiment in a line: Inhibition of equine serum BuChE using S-butyrylthiocholine iodide as substrate preincubated for 60 mins followed by substrate addition measured after 5 mins by Ellman's method. In a few lines:
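Equine serum BChE (0.1 U/mL) in 100 mM sodium phosphate, pH 8, was preincubated at 37°C for 60 min with seven inhibitor concentrations (top 1×10^-5 M; stocks in acetonitrile:water 1:9). Added mix contained BTCh 2.5 mM and DTNB 3.4 mM. A412 was read for 5 min at 37°C, with enzyme-free blank subtracted. Triplicates.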

The target of series [2] is T1, Cholinesterase (Homo sapiens, UniProt P06276). In words: Irreversible inhibition of human plasma BuChE assessed as second order carbamylation rate constant using S-butyrylthiocholine iodide as substrate preincubated up to 45 mins followed by substrate addition measured after 5 mins. In a few lines:
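Diluted human plasma BChE was preincubated for 1–45 min with inhibitor at 5×10^-9, 1×10^-8, 2.5×10^-8 and 5×10^-8 M. Residual Ellman activity with BTCh at pH 8 was normalised to a water control. kobs came from a one-phase exponential fit; k_I1 came from the slope of kobs versus concentration.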

The test system of series [3] is Mus musculus. The experiment in a line: Cardiotoxicity in Kunming mouse assessed as change in heart rate at 20 mg/kg, ip measured after 6 mins by electrocardiogram (reference value: -19.47 +/- 22.55). The conditions noted are these: in vivo, 0.1 h. It is filed as toxicity, organism-based.
Series [4] concerns Mus musculus. In words: Cardiotoxicity in Kunming mouse assessed as change in heart rate at 20 mg/kg, ip measured after 11 mins by electrocardiogram (reference value: -35.4 +/- 11.4). It is filed as toxicity, organism-based. The conditions noted are these: in vivo.
Series [5] relates to Mus musculus. In words: Cardiotoxicity in Kunming mouse assessed as change in heart rate at 20 mg/kg, ip measured after 16 mins by electrocardiogram (reference value: -38.67 +/- 10.18). The conditions noted are these: in vivo. It is filed as toxicity, organism-based.
The test system of series [6] is Mus musculus. The experiment in a line: Cardiotoxicity in Kunming mouse assessed as change in heart rate at 20 mg/kg, ip measured after 18 mins by electrocardiogram (reference value: -37.61 +/- 15). The class given is toxicity, organism-based. To be noted: in vivo, 0.3 h.
Series [7] has as its system Mus musculus. The experiment in a line: Cardiotoxicity in Kunming mouse assessed as change in heart rate at 20 mg/kg, ip measured after 19 mins by electrocardiogram (reference value: -38.67 +/- 13.91). The conditions noted are these: in vivo. The class given is toxicity, organism-based.
In series [8] the test system is Mus musculus. The experiment in a line: Cardiotoxicity in Kunming mouse assessed as change in heart rate at 20 mg/kg, ip measured after 21 mins by electrocardiogram (reference value: -40.23 +/- 16.21). The class given is toxicity, organism-based. To be noted: in vivo, 0.35 h.
The test system of series [9] is Mus musculus. In words: Cardiotoxicity in Kunming mouse assessed as change in heart rate at 20 mg/kg, ip measured after 28 mins by electrocardiogram (reference value: -49.06 +/- 20.71). The class given is toxicity, organism-based. To be noted: in vivo.
For series [10], the system named is Mus musculus. In words: Cardiotoxicity in Kunming mouse assessed as change in heart rate at 20 mg/kg, ip measured after 31 mins by electrocardiogram (reference value: -42.8 +/- 29.79). It is filed as toxicity, organism-based. The conditions noted are these: in vivo.
Series [11] relates to Mus musculus. In words: Cardiotoxicity in Kunming mouse assessed as change in heart rate at 20 mg/kg, ip measured after 32 mins by electrocardiogram (reference value: -43.48 +/- 20.81). The class given is toxicity, organism-based. To be noted: in vivo.
In series [12] the test system is Mus musculus. The experiment in a line: Cardiotoxicity in Kunming mouse assessed as change in heart rate at 20 mg/kg, ip measured after 36 mins by electrocardiogram (reference value: -32.32 +/- 25.52). It is filed as toxicity, organism-based. To be noted: in vivo, 0.6 h.
The target of a further series is Acetylcholinesterase (Homo sapiens, UniProt P22303). In words: Inhibition of human blood AChE using acetylthiocholine as substrate.
Acetylcholinesterase, sequence (P22303 whole entry): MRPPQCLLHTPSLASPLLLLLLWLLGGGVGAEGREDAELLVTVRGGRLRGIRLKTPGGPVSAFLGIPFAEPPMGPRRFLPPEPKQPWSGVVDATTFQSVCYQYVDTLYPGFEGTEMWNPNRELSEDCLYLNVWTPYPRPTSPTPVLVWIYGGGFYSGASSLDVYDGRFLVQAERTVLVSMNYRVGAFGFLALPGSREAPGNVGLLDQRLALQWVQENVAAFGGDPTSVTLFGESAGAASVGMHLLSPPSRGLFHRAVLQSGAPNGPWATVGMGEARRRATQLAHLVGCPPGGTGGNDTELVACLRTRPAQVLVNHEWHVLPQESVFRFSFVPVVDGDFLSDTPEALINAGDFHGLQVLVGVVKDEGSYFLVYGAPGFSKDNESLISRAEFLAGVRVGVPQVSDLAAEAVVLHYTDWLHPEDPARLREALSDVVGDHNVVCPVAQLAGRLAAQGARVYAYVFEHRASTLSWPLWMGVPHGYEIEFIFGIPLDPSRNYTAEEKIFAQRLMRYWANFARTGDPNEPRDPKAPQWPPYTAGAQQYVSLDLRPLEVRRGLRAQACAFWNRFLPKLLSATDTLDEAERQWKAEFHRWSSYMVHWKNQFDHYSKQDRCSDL
Series [13] concerns the target T1, Cholinesterase. The experiment in a line: Inhibition of human blood BuChE using butyrylthiocholine as substrate. In a few lines:
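Source was plasma from heparinised blood of one healthy donor, centrifuged at 1000 × g for 20 min at 25°C, stored at -80°C and diluted 150X. Ellman assay at pH 8 and 37°C with 60 min preincubation and seven inhibitor concentrations in water, 5×10^-8 to 5×10^-10 M. Triplicates.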

Cholinesterase (Equus caballus, UniProt P81908), sequence (P81908 whole entry): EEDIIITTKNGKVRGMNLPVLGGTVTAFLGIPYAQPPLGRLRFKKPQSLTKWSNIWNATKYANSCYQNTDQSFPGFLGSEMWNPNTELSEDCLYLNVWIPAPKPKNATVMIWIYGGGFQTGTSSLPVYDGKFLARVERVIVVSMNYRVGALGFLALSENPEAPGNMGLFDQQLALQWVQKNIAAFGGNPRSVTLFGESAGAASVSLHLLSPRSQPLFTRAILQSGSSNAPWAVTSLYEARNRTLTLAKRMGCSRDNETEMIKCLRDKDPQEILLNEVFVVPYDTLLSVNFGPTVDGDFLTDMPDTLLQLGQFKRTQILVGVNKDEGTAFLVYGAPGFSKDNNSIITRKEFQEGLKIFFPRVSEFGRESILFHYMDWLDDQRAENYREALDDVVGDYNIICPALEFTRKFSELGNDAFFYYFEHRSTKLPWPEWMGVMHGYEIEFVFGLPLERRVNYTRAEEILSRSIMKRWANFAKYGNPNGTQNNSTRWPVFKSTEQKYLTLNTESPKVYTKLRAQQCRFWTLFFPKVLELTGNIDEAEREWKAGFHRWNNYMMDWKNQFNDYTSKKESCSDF
T1 sequence (P06276 whole entry): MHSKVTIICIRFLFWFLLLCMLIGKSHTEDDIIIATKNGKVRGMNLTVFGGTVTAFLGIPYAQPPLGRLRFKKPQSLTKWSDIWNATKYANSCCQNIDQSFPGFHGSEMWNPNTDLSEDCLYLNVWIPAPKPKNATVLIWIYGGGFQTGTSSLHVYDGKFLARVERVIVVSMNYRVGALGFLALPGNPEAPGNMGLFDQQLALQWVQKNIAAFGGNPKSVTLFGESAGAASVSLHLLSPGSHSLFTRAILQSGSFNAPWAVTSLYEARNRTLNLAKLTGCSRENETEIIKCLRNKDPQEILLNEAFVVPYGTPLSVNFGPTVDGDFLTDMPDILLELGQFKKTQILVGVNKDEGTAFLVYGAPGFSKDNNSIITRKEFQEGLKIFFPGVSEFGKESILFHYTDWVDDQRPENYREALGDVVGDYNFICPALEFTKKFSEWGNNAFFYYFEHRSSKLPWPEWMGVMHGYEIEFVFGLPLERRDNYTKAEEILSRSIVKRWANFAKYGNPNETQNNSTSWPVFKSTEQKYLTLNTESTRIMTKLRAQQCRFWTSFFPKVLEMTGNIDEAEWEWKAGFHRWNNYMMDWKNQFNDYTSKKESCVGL

On to `CN(C)C(=O)Oc1cc(OC(=O)N(C)C)cc(C(O)CNC(C)(C)C)c1` (stereo not drawn) [BAMBUTEROL], for which the results for the pIC50 against Cholinesterase [1], at Acetylcholinesterase and against Cholinesterase [13] were 6.92, 4.52 and 8.52, respectively. Also, the Ki at Cholinesterase [2] was 77.7 ×10⁵ /M/min. Moreover, the Activity in the series with Mus musculus [3] is given as 16.63 bpm; with Mus musculus [4], 5.19 bpm; with Mus musculus [5], 57.32 bpm; in the series on Mus musculus [6] it was 32.35 bpm; with Mus musculus [7], 38.36 bpm; with Mus musculus [8], 32.75 bpm. Further, the Activity was -15.03 bpm in the series on Mus musculus [9], -13.49 bpm with Mus musculus [10], -2.09 bpm in the series on Mus musculus [11] and -26.54 bpm with Mus musculus [12].

Compound `CCC(C)(C)NCC(O)c1cc(OC(=O)N(C)C)cc(OC(=O)N(C)C)c1.Cl` (stereo not drawn) gave a pIC50 on Cholinesterase [1] of 6.90. Further, the Ki at Cholinesterase [2] was 60 ×10⁵ /M/min. Further, the Activity in the series on Mus musculus [3] is -31.29 bpm; in the series with Mus musculus [4], -42.6 bpm; with Mus musculus [5] it was -42.02 bpm; in the series on Mus musculus [6] it was -38.45 bpm; in the series with Mus musculus [7], -41.43 bpm; in the series with Mus musculus [8] it was -41.83 bpm. For the same compound, the Activity in the series with Mus musculus [9] was -37.58 bpm; in the series on Mus musculus [10] it was -37.65 bpm; with Mus musculus [11], -36.77 bpm; in the series on Mus musculus [12], -36.32 bpm.

For the compound `CCN(C)C(=O)Oc1cc(OC(=O)N(C)CC)cc(C(O)CNC(C)(C)CC)c1.Cl` (stereo not drawn), the pIC50 at Cholinesterase [1] is 6.94. The Ki on Cholinesterase [2] came to 73.3 ×10⁵ /M/min. Also, the Activity was -1.48 bpm in the series on Mus musculus [3]; -8.17 bpm with Mus musculus [4]; 3.92 bpm with Mus musculus [5]; 5.47 bpm in the series on Mus musculus [6]; 2.88 bpm in the series on Mus musculus [7]; 0.05 bpm in the series with Mus musculus [8]. Besides, the Activity with Mus musculus [9] is given as -7.52 bpm; with Mus musculus [10] it was 1.28 bpm; with Mus musculus [11], -1.37 bpm; with Mus musculus [12], -25.47 bpm.

Usually pIC50 stands for −log10 of the IC50, conventionally taken in molar units.
